One data set relates to CAR cell line. Description: MTT antiproliferative assay against cisplatin-resistant oral squamous. It is filed as cell-based, human. The gist of the method: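 Cells are a CAL27-derived line selected through 10 cycles of 10–80 μM cisplatin and maintained in DMEM/10% FBS with penicillin, streptomycin, 2 mM L-glutamine and 80 μM cisplatin. They were seeded at 2×10^4 cells/well and exposed to 0–100 μM test compound (0.5% DMSO vehicle) for 48 or 72 h. MTT (500 μg/ml) was added for 4 h at 37 °C, formazan was dissolved in DMSO, and A570 was read. Viability is expressed as % of control.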
In general terms: Tetrazolium assays rely on reduction of a dye to a coloured formazan, in cell work by metabolically active cells.

A further data set has as its system CAR xenograft. Description: In vivo antitumor activity in CAR xenograft nude mouse model. On the set-up: species or system BALB/c nude mice. Summed up:
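Male 4-week-old BALB/c nude mice; CAR cells (cisplatin-resistant CAL27, cultured with 80 μM cisplatin), 1×10^7/mouse in medium:Matrigel 1:1, injected s.c. into flank. At ~50 mm3 (day 22), randomised into four groups; test compound oral 25, 50 or 100 mg/kg once daily ×30 in 1,2-propanediol; controls vehicle only. Caliper tumor size ([…]); tumors excised, weighed day 31.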

The nature of data set [1]: Toxicity monitoring and blood biochemical analysis in CAR xenograft nude mice. It counts as in vivo, BALB/c nude mice.
Data set [2] can be described thus: Preliminary pharmacokinetic study of compound 12 in rats. Particulars: single oral 100 mg/kg, PO-1 and PO-2 formulations, 0.5-24 h.
The mark [3] stands for this setting: read-out: IC50 (concentration for 50% antiproliferative effect), CAR cells, 48 h.
The mark [4] stands for this setting: read-out: IC50 (concentration for 50% antiproliferative effect), CAR cells, 72 h.

Like-named read-outs stand apart in the source and are kept apart here.

As to “4-[(E)-2-(3,5-dimethoxyphenyl)ethenyl]phenol [Pterostilbene, reference compound]”, the figures for the IC50 in the data set on CAR cell line (setting [3]) and in the data set on CAR cell line (setting [4]) were 100 ± 4.78 µM and 98.3 ± 5.21 µM, respectively.
The like results for `N.N.[Cl][Pt][Cl]` [Cisplatin, reference compound] were, in that order, greater than 100 µM and greater than 100 µM.
Regarding `COc1cc(/C=C/c2ccc(OC(=O)C(C)(CO)CO)cc2)cc(OC)c1` [Compound 12, 4-(3,5-Dimethoxystyryl)phenyl-3-hydroxy-2-(hydroxymethyl)-2-methylpropanoate], the “inhibitory effects on CAR tumor size and weight” value in the data set with CAR xenograft (25, 50 and 100 mg/kg PO once daily for 30 days) was “dose- and time-dependent inhibitory effects”. In addition, the antitumor activity result in the data set with CAR xenograft (lowest oral dose 25 mg/kg/day) is on record as “Obvious antitumor activity”. For the same compound, in data set [1] (25, 50 and 100 mg/kg PO QD×30), the “changes in body weight, food consumption and behavior vs untreated control” value is reported as “no obvious changes”. The “blood analysis, 12-fed groups vs control group” value in data set [1] (total protein, albumin, creatinine, BUN, uric acid, glucose, 25-100 mg/kg QD×30) is on record as “no significant difference”. Besides, in data set [2], the “blood concentration of compound 12” value is given as “not detected”.
Turning to “(E)-4-(3,5-Dihydroxystyryl)phenyl 3-hydroxy-2-(hydroxymethyl)-2-methylpropanoate [Compound 20]”, the IC50 is 52 ± 2.6 µM in the data set with CAR cell line (setting [3]) and 50.3 ± 1.98 µM in the data set with CAR cell line (setting [4]).
The matching figures for “(E)-4-(3-Acetoxy-5-((3-hydroxy-2-(hydroxymethyl)-2-methylpropanoyl)oxy) styryl)phenyl 3-hydroxy-2-(hydroxymethyl)-2-methylpropanoate [Compound 27]”: 122 ± 2.69 µM and 119 ± 2.19 µM.
The like results for “(E)-4-(3-Acetoxy-5-methoxystyryl)phenyl 3-hydroxy-2-(hydroxymethyl)-2-methylpropanoate [Compound 18]” were, in that order, 169 ± 3.19 µM and 133 ± 2.45 µM.
The matching figures for “(E)-4-(3-Hydroxy-5-((3-hydroxy-2-(hydroxymethyl)-2-methylpropanoyl)oxy) styryl)phenyl 3-hydroxy-2-(hydroxymethyl)-2-methylpropanoate [Compound 25]”: 105 ± 1.98 µM and 113 ± 2.77 µM.
On to “(E)-5-(4-((3-Hydroxy-2-(hydroxymethyl)-2-methylpropanoyl)oxy)styryl)-1,3-phenylene diacetate [Compound 22]”, for which the IC50 amounted to 103 ± 4.58 µM in the data set with CAR cell line (setting [3]) and 116 ± 3.96 µM in the data set with CAR cell line (setting [4]).
The like results for “(E)-5-(4-((3-Hydroxy-2-(hydroxymethyl)-2-methylpropanoyl)oxy)styryl)-1,3-phenylene diacetate [Compound 23]” were, in that order, 54.9 ± 2.59 µM and 114 ± 3.25 µM.
Regarding “(E)-5-(4-Hydroxystyryl)-1,3-phenylene bis(3-hydroxy-2-(hydroxymethyl)-2-methylpropanoate) [Compound 24]”, the IC50 worked out at 90.4 ± 3.65 µM in the data set on CAR cell line (setting [3]) and 76.9 ± 3.22 µM with CAR cell line (setting [4]).

These data come from PMC6087491 (Bioorganic & medicinal chemistry, 2018).
